In ChEMBL document CHEMBL1128719, “The synthesis, structure-activity, and structure-side effect relationships of a series of 8-alkoxy- and 5-amino-8-alkoxyquinolone antibacterial agents” (J Med Chem, 1995):
Converted amounts (≈) assume the structure as drawn.

Assays:
Clostridioides difficile = assay: In vitro antibacterial activity was tested for Clostridium diff CD1-1; format: functional
[1] = test system: Peptoniphilus asaccharolyticus; assay: In vitro antibacterial activity was tested for Pepto asac PA 3-1; format: functional
Summary of the method: (§1)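 Microtitration (microdilution) MIC determination in μg/mL against a panel of Gram-positive, Gram-negative and anaerobic organisms. Values come from duplicate or triplicate experiments and are stated accurate to ±50%.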

Mus musculus [2] = species on record: Mus musculus; assay: (§2) Phototoxic skin reaction in depilated female CD-1 mice; format: toxicity, organism-based; conditions: in vivo
Summary of the method: (§3)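 Female CD-1 mice, depilated, given a single oral or subcutaneous dose. UVA (320–400 nm) exposure for 3 h, starting 1 h post-dose. Initial doses were 30, 100 and 300 mg/kg. PTD50 (dose giving phototoxic skin reaction in 50% of mice) derived by probit method. First day of positive reaction and no-effect dose taken from raw data.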

Cutibacterium acnes = assay: In vitro antibacterial activity was tested for Propion acnes PA5-1; format: functional; summary of the method: as §1
Mus musculus [3] = species on record: Mus musculus; assay: Phototoxic skin reaction in depilated female CD-1 mice.; format: functional; summary of the method: as §3
Clostridium perfringens = assay: In vitro antibacterial activity against Clostridium perfringens CP 3-1; format: functional
Bacteroides fragilis = assay: In vitro antibacterial activity against Bacteroides fragilis BFA; format: functional; summary of the method: as §1
V79 = assay: Clonogenic cytotoxicity against Chinese hamster V-79 cells; format: functional, cell-based; conditions: Cricetulus griseus
Staphylococcus aureus [4] = assay: In vitro antibacterial activity was tested for Staphylococcus aureus H228; format: functional; summary of the method: as §1
Enterobacter cloacae = assay: In vitro antibacterial activity was tested for Enterobacter cloacae HA2646; format: functional
Klebsiella pneumoniae = assay: In vitro antibacterial activity was tested for Klebsiella pneumoniae MGH-2; format: functional; summary of the method: as §1
Streptococcus pyogenes = assay: In vitro antibacterial activity was tested for Streptococcus pyogenes C203; format: functional; summary of the method: as §1
Streptococcus pneumoniae = assay: In vitro antibacterial activity was tested for Streptococcus pneumoniae SV-1; format: functional; summary of the method: as §1
Escherichia coli [5] = assay: In vitro antibacterial activity was tested for Escherichia coli H560; format: functional; summary of the method: as §1
Escherichia coli [6] = assay: In vitro antibacterial activity was tested for Escherichia coli Vogel; format: functional; summary of the method: as §1
Pseudomonas aeruginosa = assay: In vitro antibacterial activity was tested for Pseudomonas aeruginosa UI-18; format: functional; summary of the method: as §1
Providencia rettgeri = assay: In vitro antibacterial activity was tested for Providencia rettgeri H1771; format: functional; summary of the method: as §1
Enterococcus faecalis = assay: In vitro antibacterial activity was tested for Streptococcus faecalis MGH-2; format: functional; summary of the method: as §1
Staphylococcus aureus [7] = assay: In vitro antibacterial activity was tested for Staphylococcus aureus UC-76; format: functional; summary of the method: as §1
Mus musculus [8] = species on record: Mus musculus; assay: as §2; format: functional; summary of the method: as §3

Structure (SMILES)	MIC (Clostridioides difficile) [mg/L]	MIC [1] [mg/L]	PTD50 (Mus musculus [2]) [mg]	MIC (Cutibacterium acnes) [mg/L]	No effect dose (Mus musculus [3]) [mg]	MIC (Clostridium perfringens) [mg/L]	MIC (Bacteroides fragilis) [mg/L]	IC50 (V79) [mg/L]	MIC (Staphylococcus aureus [4]) [mg/L]	MIC (Enterobacter cloacae) [mg/L]	MIC (Klebsiella pneumoniae) [mg/L]	MIC (Streptococcus pyogenes) [mg/L]	MIC (Streptococcus pneumoniae) [mg/L]	MIC (Escherichia coli [5]) [mg/L]	MIC (Escherichia coli [6]) [mg/L]	MIC (Pseudomonas aeruginosa) [mg/L]	MIC (Providencia rettgeri) [mg/L]	MIC (Enterococcus faecalis) [mg/L]	MIC (Staphylococcus aureus [7]) [mg/L]	No effect dose (Mus musculus [8]) [mg]
CC1(CN)CCN(c2c(F)c(N)c3c(=O)c(C(=O)O)cn(C4CC4)c3c2F)C1 (centres undefined)	1.6 (≈ 4.08 µM)	0.2 (≈ 0.51 µM)	> 30	0.4 (≈ 1.02 µM)	30	0.025 (≈ 0.0637 µM)	0.8 (≈ 2.04 µM)	–	–	–	–	–	–	–	–	–	–	–	–	–
CC1(CN)CCN(c2cc3c(cc2F)c(=O)c(C(=O)O)cn3C2CC2)C1 (centres undefined)	6.3 (≈ 17.5 µM)	1.6 (≈ 4.45 µM)	> 100	1.6 (≈ 4.45 µM)	100	0.2 (≈ 0.556 µM)	6.3 (≈ 17.5 µM)	–	–	–	–	–	–	–	–	–	–	–	–	–
NC1CCCN(c2cc3c(cc2F)c(=O)c(C(=O)O)cn3C2CC2)C1 (centres undefined)	–	–	> 100	–	100	–	–	560 (≈ 1620 µM)	–	–	–	–	–	–	–	–	–	–	–	–
COc1c(N2CC[C@H](N)C2)c(F)cc2c(=O)c(C(=O)O)cn(C3CC3)c12	0.2 (≈ 0.553 µM)	0.8 (≈ 2.21 µM)	–	0.4 (≈ 1.11 µM)	–	0.2 (≈ 0.553 µM)	0.2 (≈ 0.553 µM)	32 (≈ 88.6 µM)	0.05 (≈ 0.138 µM)	0.025 (≈ 0.0692 µM)	0.05 (≈ 0.138 µM)	0.025 (≈ 0.0692 µM)	0.025 (≈ 0.0692 µM)	0.025 (≈ 0.0692 µM)	0.025 (≈ 0.0692 µM)	0.4 (≈ 1.11 µM)	0.1 (≈ 0.277 µM)	0.05 (≈ 0.138 µM)	0.013 (≈ 0.036 µM)	–
CCNCC1CCCN(c2c(F)cc3c(=O)c(C(=O)O)cn(C4CC4)c3c2OCC)C1 (centres undefined)	3.1 (≈ 7.18 µM)	0.4 (≈ 0.927 µM)	–	3.1 (≈ 7.18 µM)	–	0.4 (≈ 0.927 µM)	3.1 (≈ 7.18 µM)	460 (≈ 1070 µM)	0.2 (≈ 0.463 µM)	1.6 (≈ 3.71 µM)	3.1 (≈ 7.18 µM)	0.1 (≈ 0.232 µM)	0.1 (≈ 0.232 µM)	0.8 (≈ 1.85 µM)	0.8 (≈ 1.85 µM)	> 3.1	> 3.1	0.2 (≈ 0.463 µM)	0.05 (≈ 0.116 µM)	–
C[C@@H]1CN(c2c(F)cc3c(=O)c(C(=O)O)cn(C4CC4)c3c2F)C[C@H](C)N1	3.1 (≈ 8.21 µM)	1.6 (≈ 4.24 µM)	55	0.8 (≈ 2.12 µM)	–	0.2 (≈ 0.53 µM)	1.6 (≈ 4.24 µM)	–	–	–	–	–	–	–	–	–	–	–	–	30
CCOc1c(N2CCC(N)C2)c(F)c(N)c2c(=O)c(C(=O)O)cn(C3CC3)c12 (centres undefined)	12.5 (≈ 32 µM)	0.8 (≈ 2.05 µM)	> 100	3.1 (≈ 7.94 µM)	100	0.4 (≈ 1.02 µM)	3.1 (≈ 7.94 µM)	220 (≈ 564 µM)	0.05 (≈ 0.128 µM)	0.1 (≈ 0.256 µM)	0.2 (≈ 0.512 µM)	0.1 (≈ 0.256 µM)	0.05 (≈ 0.128 µM)	0.05 (≈ 0.128 µM)	0.05 (≈ 0.128 µM)	3.1 (≈ 7.94 µM)	0.4 (≈ 1.02 µM)	0.1 (≈ 0.256 µM)	0.013 (≈ 0.0333 µM)	–
COc1c(N2CCCC(CN)C2)c(F)c(N)c2c(=O)c(C(=O)O)cn(C3CC3)c12 (centres undefined)	1.6 (≈ 3.96 µM)	0.8 (≈ 1.98 µM)	–	1.6 (≈ 3.96 µM)	–	0.2 (≈ 0.495 µM)	3.1 (≈ 7.66 µM)	140 (≈ 346 µM)	0.05 (≈ 0.124 µM)	0.2 (≈ 0.495 µM)	0.4 (≈ 0.989 µM)	0.025 (≈ 0.0618 µM)	0.025 (≈ 0.0618 µM)	0.1 (≈ 0.247 µM)	0.1 (≈ 0.247 µM)	3.1 (≈ 7.66 µM)	0.8 (≈ 1.98 µM)	0.025 (≈ 0.0618 µM)	0.006 (≈ 0.0148 µM)	–
CC1(CN)CCN(c2c(F)cc3c(=O)c(C(=O)O)cn(C4CC4)c3c2F)C1 (centres undefined)	1.6 (≈ 4.24 µM)	0.4 (≈ 1.06 µM)	< 30	0.4 (≈ 1.06 µM)	<30	0.1 (≈ 0.265 µM)	0.4 (≈ 1.06 µM)	7.7 (≈ 20.4 µM)	–	–	–	–	–	–	–	–	–	–	–	–
COc1c(N2CCC(N)C2)c(F)c(N)c2c(=O)c(C(=O)O)cn(C3CC3)c12 (centres undefined)	3.1 (≈ 8.24 µM)	0.8 (≈ 2.13 µM)	> 100	0.8 (≈ 2.13 µM)	100	0.2 (≈ 0.531 µM)	1.6 (≈ 4.25 µM)	–	0.05 (≈ 0.133 µM)	0.05 (≈ 0.133 µM)	0.1 (≈ 0.266 µM)	0.1 (≈ 0.266 µM)	0.05 (≈ 0.133 µM)	0.025 (≈ 0.0664 µM)	0.025 (≈ 0.0664 µM)	0.8 (≈ 2.13 µM)	0.2 (≈ 0.531 µM)	0.05 (≈ 0.133 µM)	0.006 (≈ 0.0159 µM)	–
O=C(O)c1cn(C2CC2)c2cc(N3CCNCC3)c(F)cc2c1=O [CIPROFLOXACIN]	–	1.6 (≈ 4.83 µM)	172	0.8 (≈ 2.41 µM)	100	–	3.1 (≈ 9.36 µM)	–	3.1 (≈ 9.36 µM)	–	0.1 (≈ 0.302 µM)	0.8 (≈ 2.41 µM)	1.6 (≈ 4.83 µM)	0.025 (≈ 0.0754 µM)	–	0.4 (≈ 1.21 µM)	0.1 (≈ 0.302 µM)	0.8 (≈ 2.41 µM)	0.2 (≈ 0.604 µM)	–
